CAL PDZ FP-1 – CAL PDZ (human) peptide binding inhibition; 300,000 compounds, 0.92% hits; inhibition, % at 24.9 µM; Q9HD26; AID 602252; purified CAL PDZ, TMR-peptide fluorescence polarization, 1 h;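 active = mean inhibition of at least 30% with at least half of replicates also reaching 30%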;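 also: 0% = DMSO neutral control and 100% = excess unlabeled competitor peptide PRC23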
Dyrk1A ADPGlo – blocks rat Dyrk1A kinase activity; Q63470; ADP-Glo luminescence, NFATc1 peptide; inhibition, % at 12.5 µM; 310,000 compounds, 0.43% hits; AID 504441; in the data active = inhibition above about 50%;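 also: plate controls were vehicle with enzyme for no effect and no enzyme for full effect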
ALR H2O2 inh – blocks human ALR sulfhydryl oxidase activity; P55789; purified ALR, DTT oxidation, H2O2 HRP-luminol luminescence; inhibition, % (no concentration beside the values); 290,000 compounds, 3.8% hits;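 active = mean replicate inhibition above about 79%, with every replicate also reaching it, limit read from the data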
Target sequence (P55789 whole entry, looked up): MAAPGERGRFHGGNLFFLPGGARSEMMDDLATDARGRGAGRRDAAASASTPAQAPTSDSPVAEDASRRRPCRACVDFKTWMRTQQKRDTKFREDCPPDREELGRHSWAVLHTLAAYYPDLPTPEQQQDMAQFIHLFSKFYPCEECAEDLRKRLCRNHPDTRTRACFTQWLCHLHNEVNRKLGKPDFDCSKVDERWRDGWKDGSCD
Rtt109 Vps75 – C. albicans Rtt109 histone acetyltransferase inhibition; Q5AAJ8; purified Rtt109/Vps75, ThioGlo CoA-SH fluorescence, 4 h; inhibition, % at 34.9 µM; 330,000 compounds, 0.16% hits; AID 540336;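 active = inhibition of at least 50% in every replicate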
Target sequence (Q5AAJ8 whole entry, looked up): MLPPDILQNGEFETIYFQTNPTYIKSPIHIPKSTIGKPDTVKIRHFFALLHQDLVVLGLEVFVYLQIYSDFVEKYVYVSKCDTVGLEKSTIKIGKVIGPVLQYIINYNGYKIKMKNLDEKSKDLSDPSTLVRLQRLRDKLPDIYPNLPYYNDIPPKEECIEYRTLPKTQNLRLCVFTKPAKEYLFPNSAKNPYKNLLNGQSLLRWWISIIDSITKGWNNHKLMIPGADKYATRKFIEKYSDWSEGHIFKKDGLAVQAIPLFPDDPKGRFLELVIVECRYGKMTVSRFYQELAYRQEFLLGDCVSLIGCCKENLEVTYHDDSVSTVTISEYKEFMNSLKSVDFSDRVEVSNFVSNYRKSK
CAL PDZ FP-2 – blocks peptide binding to human CAL PDZ domain; 330,000 compounds, 0.02% hits; purified CAL PDZ, TMR-peptide fluorescence polarization, 1 h; inhibition, % at 20 µM;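 active = highest replicate inhibition of at least 40%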;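 also: plate controls were DMSO neutral control wells for no effect and unlabeled competitor peptide control wells for full effect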
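System: purified tagged CAL PDZ domain construct (CerCALP). Schedule: 1 h incubation at room temperature before polarization reading. Medium: 25 mM sodium phosphate pH 7.4, 150 mM NaCl, TCEP, IgG, Thesit. Read-out: percent inhibition from loss of millipolarization. Measured by: FP readout, S and P plane fluorescence. Probe or stimulus: fluorescent TMR peptide probe.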
Numbers without * were called inactive; x = no result given; + = active, no number; ! = a repeat was not active. An excerpt weighted towards active compounds, which were near 4.3% of everything screened.

SMILES	CAL PDZ FP-1	Dyrk1A ADPGlo	ALR H2O2 inh	Rtt109 Vps75	CAL PDZ FP-2
COc1ccc(/C(C)=N/Nc2cccc(C(=O)O)c2)cc1OC	6.3	-3.5	-13.8	-7.5	0.1
CCNc1ncnc2c1cnn2C1CCCCO1 (centres undefined)	2.7	0.5	x	4.7	0.0
COc1cccc(CN2CCC(Oc3ccc(C(=O)N4CCCCC4)cc3)CC2)c1O	-0.5	-1.3	84.2*	11.0	-1.0
Cc1c(C)c(C)c(C(=O)c2ccc(NC(=O)c3ccccc3C(=O)O)cc2)c(C)c1C	-2.5	-0.3	96.4*	-2.4	-0.9
COc1cc(NC(=O)CSCc2cnn(-c3ccccc3)c2-n2cccc2)cc(OC)c1	-4.6	0.3	x	6.6	0.1
O=C(NCc1n[nH]c(=S)n1-c1cccc(Cl)c1)c1ccc(S(=O)(=O)N2CCCCC2)cc1	1.1	4.3	26.0	7.3	-1.2
Cc1ccc2nc(-c3cccc(S(=O)(=O)N4CC(C)OC(C)C4)c3)cn2c1 (centres undefined)	-7.6	-3.3	98.1*	13.5	-1.8
COc1cc(NC(=O)CCS(=O)(=O)c2ccc3c(c2)n(C)c(=O)c(=O)n3C)cc(OC)c1	-0.4	1.1	-18.8	-1.4	-0.9
CC(=O)Nc1ccc(N2CCCCC2)c(C(=O)Nc2cccc(C)c2)c1	-2.9	5.6	97.4*	6.9	-2.3
CNC(=O)Cn1nc(C)c(S(=O)(=O)N2CCOCC2)c1C	49.9*	-3.6	-17.9	-4.7	-0.9
COc1cc(NC(=O)Nc2cccc(C(C)=O)c2)cc(OC)c1OC	x	6.5	98.4*	-1.8	-1.2
COC(=O)C1C/C(=N\NS(=O)(=O)c2ccc(C)cc2)c2ccsc2C1 (centres undefined)	-1.6	-10.4	x	-0.5	0.4
COc1ccc(OC)c(-n2c(-c3ccccc3)n[nH]c2=S)c1	36.8*	x	20.7	-4.1	0.9
COc1ccc(C2=CC(=O)C=CC2=O)cc1	x	x	x	103.6*	x
Cc1nnc(SCC(=O)Nc2cccc(Cl)c2)n1CC1CCCO1 (centres undefined)	-2.0	-2.0	-0.2	7.8	-1.4
Cc1nc2ccc(NC(=S)NCc3ccccc3)cc2nc1C	x	3.9	-39.8	-3.7	-0.8
O=C(N/N=C/c1ccncc1)c1ccccn1	-1.2	10.6	-17.0	5.2	-0.4
Cc1cc(NC(=O)CN(C)S(=O)(=O)c2cccc(Cl)c2)no1	112.5*	0.5	0.4	-0.3	-0.2
COc1ccccc1OCC(=O)Nc1cc(NC(=O)COc2ccccc2OC)cc(C(=O)O)c1	-1.0	0.9	98.4*	-5.6	-2.2
CCN1C=C(Cc2ccc(F)cc2)C2=C(C1)C(c1ccc(F)cc1)C(C#N)=C(N)O2 (centres undefined)	-2.4	-7.4	99.1*	0.9	-0.4
CCOC(=O)Cc1c(C)nc2c(-c3ccc(Cl)cc3)c[nH]n2c1=O	2.1	-8.0	97.8*	4.6	-0.8
COCCN1C(=O)C(=O)/C(=C(/O)c2ccc(C)cc2)C1c1ccccn1 (centres undefined)	-0.7	-7.4	-8.0	6.5	-7.0
CCC(=O)N=c1sc2cc(F)cc(F)c2n1C	-1.9	0.5	-0.7	-0.1	-0.2
CCN(CCCNC(=O)C1CCCN(S(=O)(=O)CC)C1)c1cccc(C)c1 (centres undefined)	-4.7	-4.0	98.7*	10.8	-0.6
CCCCn1c(NCc2ccccc2O)nc2ccccc21	-1.9	-2.7	97.6*	2.4	-1.0
SMILES	CAL PDZ FP-1	Dyrk1A ADPGlo	ALR H2O2 inh	Rtt109 Vps75	CAL PDZ FP-2
O=S(=O)(c1cccc(COc2c(Cl)cccc2Cl)c1)N1CCOCC1	1.4	6.0	-4.8	1.9	-1.0
CCc1cccc(NC(=O)[C@@H]2CCCN2C2=NS(=O)(=O)c3ccccc32)c1	-6.2	-4.6	-2.0	-4.9	-0.6
CCN(CC)c1ccc(-c2n[nH]c(=S)n2-c2ccccc2)cc1	-4.2	5.2	21.0	4.2	-2.8
COc1ccccc1N1CCN(CCCCN2C(=O)C3CCCCN3C2=O)CC1 (centres undefined)	0.0	-1.5	-27.8	-5.9	1.2
CSCC(O)Cn1ncc2ccccc2c1=O (centres undefined)	31.3*	-1.1	-7.6	-4.0	-0.6
COCCCNC(=S)N/N=C/c1ccc(OC)c(Br)c1	54.1*	2.8	15.3	-1.0	-0.9
CC(=O)c1ccc(NC(=S)NNC(=O)c2ccccc2[N+](=O)[O-])cc1	x	45.2	93.4*	3.8	-0.6
CCC(=O)N1CCN=C1SCc1c(F)cccc1Cl	x	-5.4	98.5*	-7.4	-0.7
CCCCc1c(O)nc(SCC(=O)c2ccccc2)n(-c2ccccc2OC)c1=O	-3.0	x	98.7*	3.3	-1.2
O=c1cc(-c2ccc(O)cc2)oc2c([C@@H]3O[C@H](CO)[C@@H](O)[C@H](O)[C@H]3O)c(O)c([C@@H]3O[C@H](CO)[C@@H](O)[C@H](O)[C@H]3O)c(O)c12	-5.6	7.8	x	-16.9	-2.0
O=c1ccc2[n+]([O-])c3ccc(O)cc3oc-2c1	71.4*	x	x	5.3	43.1*
Cc1cc(=O)n2c3c(c4c(cc13)c(CN(C)C)cc(=O)n4C)OC2	-2.7	22.1	x	-1.1	0.2
O=C(c1ccc2[nH]c(=O)c(=O)[nH]c2c1)N1CCN(c2ccccc2)CC1	5.5	4.9	33.8	5.2	0.0
Cc1ccc(S(=O)(=O)Nc2c(C)n(C)n(-c3ccccc3)c2=O)cc1	54.4*!	3.6	0.7	4.0	10.2
COc1ccc(CCN2CC(C(=O)N3CCSCC3)CCC2=O)cc1 (centres undefined)	-0.9	-5.3	-15.7	-7.7	-4.7
NS(=O)(=O)c1ccc(CNC(=O)C2(c3ccc(Cl)cc3)CC2)cc1	-4.6	x	2.4	1.3	-1.0
O=C(Nn1c(COc2ccccc2)nc2ccccc2c1=O)C(Cl)(Cl)Cl	-4.7	3.7	97.3*	0.5	1.0
COc1cc(-c2nc3cnccn3c2Nc2c(C)cccc2C)ccc1O	-4.7	-8.2	98.4*	7.7	0.6
CN(C)CCn1c2c(c(SCC(=O)Nc3cccc(C(F)(F)F)c3)nc1=O)CCCC2	3.8	5.8	97.7*	2.0	-1.8
CCOC(=O)C1=C(O)/C(=C\c2ccc(O)c(OCC)c2)N=C1C	62.7*	x	95.3*	4.4	-0.2
CC(C)(C)c1ccc(-c2c(C(=O)O)c(C(=O)O)c3n2CSC3)cc1	-3.9	-6.3	55.3	16.9	-2.9
COC(=O)c1sc(-c2ccc(C(C)(C)C)cc2)cc1NC(=O)CCC(=O)O	x	x	0.4	x	x
CCCCn1nnnc1NCc1ccc(N(CC)CC)cc1	9.0	5.1	99.0*	9.5	2.5
CCOc1ccc(CSC(CC(=O)O)C(=O)O)cc1 (centres undefined)	4.9	7.5	98.1*	-4.4	0.5
Cc1ccc(NC2CCCN(C(=O)c3cn4cccc(C)c4n3)C2)cc1C (centres undefined)	-2.8	-8.5	98.8*	-0.2	-1.0
Cc1cccc(C(=O)N/N=C/c2coc3ccccc3c2=O)c1	x	x	88.6*	0.6	-2.8
